An excerpt weighted towards active compounds, which were near 3.1% of everything screened.
T cruzi repl = blocks replication of Trypanosoma cruzi; inhibition, % (concentration not given with the values); T. cruzi beta-gal in NIH3T3, luminescence, 90 h; AID 1885; 300,000 compounds, 1.4% hits;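 active = mean inhibition across valid replicates above about 55%, limit read from the data; inconclusive = mean below that limit but half or more replicates reach it; inactive = mean below it, under half of replicates reach it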;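 also: signal also drops with host cell toxicity which is not excluded here; 0% = plate median of DMSO wells and 100% = zero luminescence signal; higher percent means less beta-gal luminescence so fewer parasites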
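Material: NIH/3T3 host cells with β-galactosidase reporter T. cruzi; Input: 5,000 host fibroblasts per well; Medium: DMEM, 2% fetal bovine serum; Compound: 50 nL DMSO compound solution per well; Schedule: 3 h host attachment, then at least 90 h co-culture; Detection: luminescent β-galactosidase signal after 60 min lysis.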
HIF activator = HIF pathway transcriptional activation; U2OS HRE-luciferase reporter, luminescence; normalized: DMSO 0%, desferrioxamine 100%; activation, % at 7.5 µM (by protocol); 300,000 compounds, 0.32% hits; AID 1910;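 active = mean activation of at least 10% of the iron chelator positive control signal, with at least half of replicates also reaching 10%; inconclusive = mean and replicate majority disagree about reaching 10%; inactive = mean and most replicates under 10%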
Beta cell apopt = beta cell apoptosis inhibition | INS-1E cytokine-induced death, ATP luminescence, 48 h; percent of positive-control rescue, neutral wells zero | protection from apoptosis, % (no concentration beside the values) | 300,000 compounds, 0.8% hits | AID 435005;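 active = Every replicate reaches about 75%, or at least half do and their mean reaches it too, limit read from the data; inconclusive = At least half of replicates reach the limit but their mean does not; inactive = Under half of replicates reach the limit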;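 also: 0% = cytokine-treated negative control wells and 100% = positive control rescue; higher means more ATP so stronger rescue from cytokine killing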
CSC inhib = cancer stem cell inhibition. cancer stem cell-like cells viability, luminescence. AID 2717. 300,000 compounds, 1.1% hits. inhibition, % at 7.5 µM; in the data active = inhibition above about 75%; inconclusive = no clear call, values can overlap the other calls; tested in HMLE shEcad cells
Calb FLC = C. albicans growth modulation with fluconazole; AID 1979; C. albicans CaCi-2 + fluconazole, Alamar Blue growth, 48 h; 300,000 compounds, 0.57% hits; growth inhibition, % (concentration not given with the values);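 active = growth inhibition above about 58% in most replicates, limit read from the data, passing the limit was not always enough; inconclusive = exactly half the replicates above a set limit; inactive = most replicates below a set limit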;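 also: all wells also contain fluconazole at 8 µg/ml as a sub-toxic cotreatment; 0% = median of DMSO wells and 100% = median of geldanamycin control wells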
PolyA inh = blocks polyadenylation in yeast reporter cells; 300,000 compounds, 0.02% hits; AID 1875; S. cerevisiae SKY197-pL101 polyadenylation reporter, beta-gal luminescence; efflux-impaired pdr1/pdr3 knockout yeast; score 100 = 6 SD above DMSO; activity score, % at 12 µM;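 active = lowest replicate activity score at least 50, where 100 means six control SD above control mean; inconclusive = lowest score under 50 but half or more replicates reach 50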;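 also: yeast exposed to compound for 9 h at 30 °C; higher score means more reporter readthrough which indicates perturbed polyadenylation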
* hit, by the source's call; ? = inconclusive; / = not tested or not shown; ! = a repeat was not active.

SMILES | T cruzi repl | HIF activator | Beta cell apopt | CSC inhib | Calb FLC | PolyA inh
C#CCOc1ccc(/C=N/NC(=O)c2cccnc2)cc1OCC | 0 | 0 | -2 | -5 | 0 | 16
Cc1ccc(NS(=O)(=O)c2ccc(NC(=O)c3ccccc3C(=O)O)cc2)c(C)c1 | 64* | 0 | / | -6 | 1 | -2
CN(CC(=O)Nc1ccc(F)cc1)C(=O)CSc1nnc(Cc2ccccc2)o1 | / | / | -5 | -13 | / | /
O=C1c2cccc3cccc(c23)C(=O)N1CCN1CCN(CC(O)COCc2ccc(Cl)cc2)CC1 (stereo unspecified) | 12 | 0 | -1 | 82* | -26 | -8
C#CCOc1ccc(/C=C2\SC(=S)N(Cc3cccnc3)C2=O)cc1 | 29 | 2 | / | 79* | -31 | -20
COc1ccc(C(=O)C[n+]2cc(-c3ccc(OC)cc3)n3c2CCCC3)cc1 | 62*! | 0 | 72 | -6 | -27 | 4
CC(C)(C)c1cc[n+](C2=C([O-])c3ccccc3C(=O)/C2=N\S(=O)(=O)c2ccccc2)cc1 | 13 | -4 | 82* | 27 | 7 | 1
CS(=O)(=O)c1ccc(C(=O)OCC(=O)N2CCCc3ccccc32)cc1 | -13 | 0 | 1 | -4 | -2 | -16
CCc1cccc(C)c1NC(=S)N(CCCN1CCOCC1)Cc1cccnc1 | -7 | -1 | -4 | -6 | -6 | 4
Cc1ccc(-c2c[n+](Cc3ccc(Cl)c(Cl)c3)c3n2CCC3)cc1 | 49 | 0 | 89* | 33 | -8 | 8
O=C(CNS(=O)(=O)c1ccc([N+](=O)[O-])cc1)N/N=C/c1ccc(O)cc1O | -27 | 2 | 45 | 71 | 19 | -10
Oc1ccc(CN2CCN(c3ccccc3)CC2)c2cccnc12 | 64* | 4 | 43 | -6 | -7 | -25
Cc1ccc(N2CC(=O)N(NC(=O)Nc3ccc(Cl)c(Cl)c3)CC2=O)cc1 | -14 | 0 | 3 | -5 | 2 | 3
CC(C)C[C@H](CO)N(Cc1ccccc1)S(=O)(=O)N(Cc1ccccc1)[C@@H](CO)CC(C)C | / | / | -5 | 107* | / | /
COc1ccc(OCC(O)CN2CCNCC2)cc1 (stereo unspecified) | 0 | -8 | -9 | -18 | -5 | -14
S=C1Cc2ccccc2N1 | 60* | 0 | / | / | 63 | 3
CCOc1cc(/C=N/O)cc(Br)c1OCc1ccc(Cl)cc1 | 15 | -3 | 10 | 117* | 0 | -44
O=C(Oc1c(CN2CCOCC2)cc(Cl)c2cccnc12)c1ccccc1Cl | 51 | -1 | 22 | 20 | 100* | -29
Cc1ccc(C(=O)NC(=C(Cl)Cl)S(=O)(=O)c2ccc(C)cc2)cc1 | -2 | 0 | -12 | 96* | -24 | -24
COC(=O)Nc1ccc(S(=O)(=O)N2c3ccccc3CCC2C)cc1 (stereo unspecified) | -12 | 0 | 10 | 145* | 23 | -5
COc1cc2ccccc2cc1C(=O)NNC(=O)c1ccccc1O | 57* | 12* | 7 | 13 | 95* | -11
COc1ccc(C(=O)NC(=S)NNC(=O)c2ccccc2O)cc1 | 5 | 0 | 27 | 54 | 36 | 1
O=[N+]([O-])c1ccc(-c2cnc(SCc3ccccc3Cl)[nH]2)cc1 | 18 | 1 | 11 | 57 | 39 | -1
COc1ccc(-c2noc(-c3cccnc3)n2)cc1OC | -10 | 1 | -3 | 8 | 4 | -2
CC(=O)c1c(C)[nH]c(C(=O)OCC(=O)c2c[nH]c3ccccc23)c1C | / | / | 3 | / | / | /
SMILES | T cruzi repl | HIF activator | Beta cell apopt | CSC inhib | Calb FLC | PolyA inh
CCOc1cc(S(=O)(=O)N2CC=C(c3ccc(F)cc3)CC2)c(OCC)cc1-n1cnnn1 | 35 | 2 | 31 | 47 | ? | 11
Cc1c(C(=O)NCC2COc3ccccc3O2)oc2ccc(S(=O)(=O)N(C)C3CCCCC3)cc12 (stereo unspecified) | 75* | 0 | 14 | 16 | 9 | 4
COc1ccc(C(=O)C2CCCN(Cc3ccc4nonc4c3)C2)c(OC)c1 (stereo unspecified) | 70* | 0 | -2 | 2 | 16 | -13
COc1cccc(C2N=C(c3ccccc3C)NO2)c1OC (stereo unspecified) | -9 | 2 | -1 | -2 | -10 | -9
CCOc1ccc(C(=O)Nc2ccccc2N2CCN(C(=O)c3ccccc3)CC2)cc1[N+](=O)[O-] | 44 | 0 | 13 | 10 | -10 | 14
Cc1[nH]n2c(=O)c3c(nc2c1-c1ccccc1)CCCC3 | 3 | 0 | -6 | -6 | 4 | -10

Assay outcomes deposited in PubChem by Broad Institute.
